The text below walks through data of ChEMBL document CHEMBL4219194, “Diversity-oriented synthesis of pyrazoles derivatives from flavones and isoflavones leads to the discovery of promising reversal agents of fluconazole resistance in Candida albicans” (2018).

Converted amounts (≈) assume the structure as drawn.

Holding throughout (type): functional
The test system of assay [1] is Candida albicans. Briefly: Synergistic antifungal activity against fluconazole-resistant Candida albicans 28A after 48 hrs in presence of fluconazole by broth microdilution checkerboard method. In a few lines: (§1)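 Checkerboard dose-response matrix on strain 28A with gradients of fluconazole and the test compound in RPMI 1640, read after 48 h at 35 °C. MIC80 is taken alone and in combination, and FICI is calculated. Synergy is FICI ≤0.5, indifference >0.5-4, and antagonism >4.0.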
(Broth dilution looks for growth in wells or tubes with falling amounts of substance.)

The subject of assay [2] is Candida albicans. Briefly: Antifungal activity against CDR1 and CDR2 efflux pump deficient Candida albicans DSY654 after 48 hrs by broth microdilution method. Particulars: DSY654, 48 h. In a few lines: (§2)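 MIC80 read by broth microdilution, with fluconazole as the positive antifungal agent. Values are reported in µg/mL as means of three independent experiments. Strains: wild-type SC5314 and DSY654, which lacks the Cdr1 and Cdr2 efflux pumps.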

In assay [3] the test system is Candida albicans. Kind of assay: Antifungal activity against Candida albicans SC5314 after 48 hrs by broth microdilution method. The following applies: SC5314, 48 h. The method, boiled down: as §2
Assay [4] concerns Candida albicans. Kind of assay: Potentiation of fluconazole-induced antifungal activity against fluconazole-resistant Candida albicans 28A assessed as fluconazole MIC80 after 48 hrs by broth microdilution checkerboard method. The method, boiled down:
as §1

Assay [5] has as its system Candida albicans. Kind of assay: Potentiation of fluconazole-induced antifungal activity against fluconazole-resistant Candida albicans 28A after 48 hrs by broth microdilution checkerboard method. In a few lines:
as §1

For assay [6], the system named is Candida albicans. Briefly: Antifungal activity against fluconazole-resistant Candida albicans 28A after 48 hrs by broth microdilution method. The method, boiled down:
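Clinical fluconazole-resistant isolates tested in broth microdilution with the compound alone. The endpoint is MIC80, the lowest concentration giving 80% growth inhibition, in µg/mL.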

By MIC80 is commonly meant the lowest concentration that inhibits either 80% of growth or 80% of the strains tested, depending on the study. Regarding `COc1ccc(-c2cnn(-c3ccccc3)c2-c2c(O)cc(OC)cc2OC)cc1`, the MIC80 in the assay with Candida albicans [1], in the assay with Candida albicans [2], in the assay on Candida albicans [3], with Candida albicans [4] and in the assay with Candida albicans [6] was more than 128 µg/mL throughout. The “fractional inhibitory concentration index (FICI)” value in the assay on Candida albicans [5] stood at 2.

On to `COc1ccc(-c2cn(-c3ccccc3)nc2-c2c(O)cc(OC)cc2OC)cc1`, for which the MIC80 in the assay with Candida albicans [1], against Candida albicans [2], in the assay on Candida albicans [3], in the assay with Candida albicans [4] and in the assay on Candida albicans [6] was more than 128 µg/mL in each case. The “fractional inhibitory concentration index (FICI)” value in the assay on Candida albicans [5] is reported as 2.

With `COc1ccc(C2=NCCNC(c3ccccc3)=C2)c(O)c1OC`, the MIC80 in the assay with Candida albicans [1], against Candida albicans [2], in the assay on Candida albicans [3], in the assay with Candida albicans [4] and with Candida albicans [6] was more than 128 µg/mL each time. Besides, in the assay with Candida albicans [5], the “fractional inhibitory concentration index (FICI)” value amounted to 2.

As for `COc1ccc(-c2cnn(-c3ccc(OC)cc3)c2-c2ccc(O)cc2O)cc1`, the MIC80 in the assay with Candida albicans [1], with Candida albicans [2], with Candida albicans [3], with Candida albicans [4] and in the assay on Candida albicans [6] was more than 128 µg/mL each time. The “fractional inhibitory concentration index (FICI)” value in the assay with Candida albicans [5] stood at 2.

Turning to `COc1ccc(-c2c[nH]nc2-c2ccc(O)cc2O)cc1`, the MIC80 in the assay on Candida albicans [1], in the assay with Candida albicans [2], in the assay on Candida albicans [3], with Candida albicans [4] and against Candida albicans [6] was more than 128 µg/mL throughout. Besides, the “fractional inhibitory concentration index (FICI)” value in the assay on Candida albicans [5] came to 2.

In the case of `CCn1cc(-c2ccc(OC)cc2)c(-c2ccc(O)cc2O)n1`, the MIC80 in the assay with Candida albicans [1], in the assay with Candida albicans [2], in the assay with Candida albicans [3], in the assay with Candida albicans [4] and with Candida albicans [6] was more than 128 µg/mL throughout. Moreover, in the assay on Candida albicans [5], the “fractional inhibitory concentration index (FICI)” value turned out to be 2.

`Oc1ccc(-c2cn[nH]c2-c2c(O)cc(O)cc2O)cc1`: the MIC80 in the assay with Candida albicans [1], with Candida albicans [2], in the assay on Candida albicans [3], in the assay with Candida albicans [4] and against Candida albicans [6] was more than 128 µg/mL in each case. Further, the “fractional inhibitory concentration index (FICI)” value in the assay on Candida albicans [5] came to 2.

Turning to `COc1ccc(-c2cc(-c3c(O)cc(OC)cc3OC)[nH]n2)cc1`, the MIC80 in the assay with Candida albicans [1], against Candida albicans [2], against Candida albicans [3], with Candida albicans [4] and with Candida albicans [6] was more than 128 µg/mL in each case. The “fractional inhibitory concentration index (FICI)” value in the assay with Candida albicans [5] is 2.

On to `CCn1cc(-c2ccc(O)cc2)c(-c2ccc(O)c(C3OC(CO)C(O)C(O)C3O)c2O)n1` (stereo not drawn), for which the MIC80 in the assay on Candida albicans [1], against Candida albicans [2], against Candida albicans [3], in the assay with Candida albicans [4] and with Candida albicans [6] was more than 128 µg/mL throughout. Moreover, the “fractional inhibitory concentration index (FICI)” value in the assay on Candida albicans [5] came out at 2.

On to `COc1ccc(-c2cn[nH]c2-c2c(O)cc(OC)cc2OC)cc1`, for which the MIC80 with Candida albicans [1], against Candida albicans [2], against Candida albicans [3], in the assay with Candida albicans [4] and against Candida albicans [6] was more than 128 µg/mL throughout. In addition, the “fractional inhibitory concentration index (FICI)” value in the assay with Candida albicans [5] came out at 2.

Consider `OCCn1cc(-c2ccc(O)cc2)c(-c2ccc(O)c(C3OC(CO)C(O)C(O)C3O)c2O)n1` (stereo not drawn), for which the MIC80 in the assay on Candida albicans [1], against Candida albicans [2], in the assay with Candida albicans [3], in the assay on Candida albicans [4] and against Candida albicans [6] was more than 128 µg/mL each time. Also, the “fractional inhibitory concentration index (FICI)” value with Candida albicans [5] amounted to 2.

Take `COc1cc(O)c(C2=NCCNC(c3ccccc3)=C2)c(OC)c1`: the MIC80 in the assay on Candida albicans [1] was determined as 32 µg/mL; against Candida albicans [2], 8 µg/mL (≈ 24.7 µM); with Candida albicans [3] it was 128 µg/mL (≈ 395 µM); with Candida albicans [4], 2 µg/mL; with Candida albicans [6], 128 µg/mL (≈ 395 µM). Also, in the assay on Candida albicans [5], the “fractional inhibitory concentration index (FICI)” value is 0.266.

For the compound `COc1ccc(-n2nc(-c3ccccc3)cc2-c2ccc(OC)c(OC)c2O)cc1`, the MIC80 is more than 128 µg/mL in the assay on Candida albicans [1]; 8 µg/mL (≈ 19.9 µM) against Candida albicans [2]; more than 128 µg/mL against Candida albicans [3]; more than 128 µg/mL in the assay on Candida albicans [4]; more than 128 µg/mL in the assay with Candida albicans [6]. The “fractional inhibitory concentration index (FICI)” value in the assay with Candida albicans [5] is recorded as 2.
